Reference: PMC3809033 (Clinical pharmacology and therapeutics, 2011)

Columns and labels:
[1] = biological target: T1, 5-HT2C receptor (Homo sapiens, UniProt P28335); assay: radioligand competition binding; settings: read-out: [drawing 1] / In vitro; Cheng-Prusoff; details in supplement
T1 sequence (P28335 33-458): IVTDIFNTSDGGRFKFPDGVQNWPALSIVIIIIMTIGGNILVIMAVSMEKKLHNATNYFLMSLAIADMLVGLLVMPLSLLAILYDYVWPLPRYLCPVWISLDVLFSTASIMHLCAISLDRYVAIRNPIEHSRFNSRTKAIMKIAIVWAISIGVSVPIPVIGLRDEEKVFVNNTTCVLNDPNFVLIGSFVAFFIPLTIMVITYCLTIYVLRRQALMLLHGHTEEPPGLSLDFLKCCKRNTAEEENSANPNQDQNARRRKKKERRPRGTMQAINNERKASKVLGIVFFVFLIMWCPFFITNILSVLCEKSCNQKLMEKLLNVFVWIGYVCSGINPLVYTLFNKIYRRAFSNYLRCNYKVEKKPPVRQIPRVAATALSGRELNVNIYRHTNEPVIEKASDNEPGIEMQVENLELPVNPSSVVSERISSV
Summary of the method: (§1)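 Test compound (purity >98%) was run in competition against radioligand binding at six concentrations from 10 nmol/l to 100 μmol/l to build concentration–response curves. IC50 (50% displacement of bound radioligand) was obtained by nonlinear fitting. Ki was derived with Cheng–Prusoff, using free radioligand concentration and each radioligand's KD, and expressed as pKi.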

[2] = biological target: serotonin transporter (Homo sapiens, UniProt P31645); assay: radioligand competition binding; settings: read-out: [drawing 1] / In vitro; Cheng-Prusoff; details in supplement
Summary of the method: as §1

[3] = biological target: 5-HT2B receptor (Homo sapiens, UniProt P41595); assay: radioligand competition binding; settings: read-out: [drawing 1] / In vitro; Cheng-Prusoff; details in supplement
Summary of the method: as §1

[4] = biological target: 5-HT7 receptor (Homo sapiens, UniProt P34969); assay: radioligand competition binding; settings: read-out: [drawing 1] / In vitro; Cheng-Prusoff; details in supplement
Summary of the method: as §1

[5] = biological target: norepinephrine transporter (Homo sapiens, UniProt P23975); assay: radioligand competition binding; settings: read-out: [drawing 1] / In vitro; Cheng-Prusoff; details in supplement
Summary of the method: as §1

[6] = biological target: 5-HT6 receptor (Homo sapiens, UniProt P50406); assay: radioligand competition binding; settings: read-out: [drawing 1] / In vitro; Cheng-Prusoff; details in supplement
Summary of the method: as §1

[7] = biological target: dopamine transporter (DAT) (Homo sapiens, UniProt Q01959); assay: radioligand competition binding; settings: read-out: [drawing 1] / In vitro; Cheng-Prusoff; details in supplement
Summary of the method: as §1

[8] = biological target: 5-HT2A receptor (Homo sapiens, UniProt P28223); assay: inositol phosphate release, antagonist mode; type: cell-based; settings: receptor activated by 1 μmol/l 5-HT
Sequence of 5-HT2A receptor (P28223 whole entry): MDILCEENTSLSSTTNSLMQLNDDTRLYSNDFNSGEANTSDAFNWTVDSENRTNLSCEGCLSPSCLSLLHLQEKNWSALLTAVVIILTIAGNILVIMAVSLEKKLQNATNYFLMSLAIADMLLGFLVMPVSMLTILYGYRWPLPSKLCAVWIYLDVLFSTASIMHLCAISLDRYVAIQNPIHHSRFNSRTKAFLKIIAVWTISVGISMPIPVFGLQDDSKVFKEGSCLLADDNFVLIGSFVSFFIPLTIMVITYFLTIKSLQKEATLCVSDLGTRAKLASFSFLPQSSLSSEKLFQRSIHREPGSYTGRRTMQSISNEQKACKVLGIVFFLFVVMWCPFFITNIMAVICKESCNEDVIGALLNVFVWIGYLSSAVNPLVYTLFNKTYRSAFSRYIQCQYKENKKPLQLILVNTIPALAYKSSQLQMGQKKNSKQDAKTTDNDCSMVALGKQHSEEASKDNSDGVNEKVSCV

Sequence of 5-HT7 receptor (P34969 whole entry): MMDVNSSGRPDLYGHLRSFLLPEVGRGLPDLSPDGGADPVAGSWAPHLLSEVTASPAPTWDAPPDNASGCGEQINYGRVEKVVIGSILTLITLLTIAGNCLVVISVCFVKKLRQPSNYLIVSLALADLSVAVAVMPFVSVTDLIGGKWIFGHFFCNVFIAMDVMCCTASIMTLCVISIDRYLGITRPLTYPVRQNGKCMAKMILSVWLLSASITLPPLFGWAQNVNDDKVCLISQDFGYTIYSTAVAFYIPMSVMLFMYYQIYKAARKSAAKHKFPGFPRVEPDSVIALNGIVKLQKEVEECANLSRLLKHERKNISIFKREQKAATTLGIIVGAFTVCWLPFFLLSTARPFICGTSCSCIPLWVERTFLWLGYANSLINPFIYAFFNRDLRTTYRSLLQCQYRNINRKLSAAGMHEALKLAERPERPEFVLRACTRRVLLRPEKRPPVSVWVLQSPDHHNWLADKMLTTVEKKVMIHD
Sequence of norepinephrine transporter (P23975 whole entry): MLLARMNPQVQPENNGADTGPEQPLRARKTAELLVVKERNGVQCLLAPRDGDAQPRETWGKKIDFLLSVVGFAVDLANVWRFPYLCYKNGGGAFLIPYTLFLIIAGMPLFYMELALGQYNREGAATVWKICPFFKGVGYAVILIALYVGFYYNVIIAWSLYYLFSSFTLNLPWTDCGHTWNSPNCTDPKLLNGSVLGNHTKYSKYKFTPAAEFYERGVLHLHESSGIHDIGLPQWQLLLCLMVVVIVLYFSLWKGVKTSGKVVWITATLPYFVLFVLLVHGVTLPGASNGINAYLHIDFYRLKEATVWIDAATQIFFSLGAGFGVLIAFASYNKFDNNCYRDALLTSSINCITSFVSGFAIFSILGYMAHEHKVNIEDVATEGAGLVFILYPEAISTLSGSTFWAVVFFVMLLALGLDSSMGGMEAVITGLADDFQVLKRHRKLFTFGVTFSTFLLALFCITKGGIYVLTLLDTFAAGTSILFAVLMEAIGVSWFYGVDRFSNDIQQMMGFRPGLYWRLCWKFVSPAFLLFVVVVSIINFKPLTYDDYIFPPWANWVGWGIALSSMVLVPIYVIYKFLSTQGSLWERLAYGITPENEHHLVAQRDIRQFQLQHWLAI
Sequence of 5-HT2B receptor (P41595 whole entry): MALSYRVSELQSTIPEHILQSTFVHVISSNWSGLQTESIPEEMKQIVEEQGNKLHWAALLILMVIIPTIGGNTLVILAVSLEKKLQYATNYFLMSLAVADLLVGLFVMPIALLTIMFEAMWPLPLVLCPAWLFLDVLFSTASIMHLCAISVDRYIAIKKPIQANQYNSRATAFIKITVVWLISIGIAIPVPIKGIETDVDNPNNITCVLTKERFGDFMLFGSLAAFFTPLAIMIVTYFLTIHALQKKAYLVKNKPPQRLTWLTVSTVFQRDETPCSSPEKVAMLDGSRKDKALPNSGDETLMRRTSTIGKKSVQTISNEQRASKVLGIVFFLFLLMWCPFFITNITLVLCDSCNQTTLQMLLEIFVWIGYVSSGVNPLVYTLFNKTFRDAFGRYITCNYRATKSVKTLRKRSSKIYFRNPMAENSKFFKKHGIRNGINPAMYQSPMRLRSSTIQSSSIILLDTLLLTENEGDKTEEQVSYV
Sequence of dopamine transporter (DAT) (Q01959 whole entry): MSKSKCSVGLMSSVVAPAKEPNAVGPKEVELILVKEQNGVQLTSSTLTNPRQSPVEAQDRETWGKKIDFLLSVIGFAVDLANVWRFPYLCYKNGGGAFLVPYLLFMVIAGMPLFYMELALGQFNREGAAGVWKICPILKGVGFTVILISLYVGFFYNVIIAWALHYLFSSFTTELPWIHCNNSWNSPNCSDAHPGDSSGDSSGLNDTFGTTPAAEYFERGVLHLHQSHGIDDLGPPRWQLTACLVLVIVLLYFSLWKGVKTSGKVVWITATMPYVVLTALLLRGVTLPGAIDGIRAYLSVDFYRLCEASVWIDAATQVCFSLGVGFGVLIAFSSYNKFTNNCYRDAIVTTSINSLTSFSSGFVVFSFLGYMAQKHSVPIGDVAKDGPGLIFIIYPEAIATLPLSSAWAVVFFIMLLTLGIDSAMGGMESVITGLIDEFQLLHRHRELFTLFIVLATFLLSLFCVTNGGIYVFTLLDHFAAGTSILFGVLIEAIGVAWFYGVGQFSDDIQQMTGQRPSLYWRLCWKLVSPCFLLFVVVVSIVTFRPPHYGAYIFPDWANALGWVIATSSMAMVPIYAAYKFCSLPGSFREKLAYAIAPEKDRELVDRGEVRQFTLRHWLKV
Sequence of 5-HT6 receptor (P50406 whole entry): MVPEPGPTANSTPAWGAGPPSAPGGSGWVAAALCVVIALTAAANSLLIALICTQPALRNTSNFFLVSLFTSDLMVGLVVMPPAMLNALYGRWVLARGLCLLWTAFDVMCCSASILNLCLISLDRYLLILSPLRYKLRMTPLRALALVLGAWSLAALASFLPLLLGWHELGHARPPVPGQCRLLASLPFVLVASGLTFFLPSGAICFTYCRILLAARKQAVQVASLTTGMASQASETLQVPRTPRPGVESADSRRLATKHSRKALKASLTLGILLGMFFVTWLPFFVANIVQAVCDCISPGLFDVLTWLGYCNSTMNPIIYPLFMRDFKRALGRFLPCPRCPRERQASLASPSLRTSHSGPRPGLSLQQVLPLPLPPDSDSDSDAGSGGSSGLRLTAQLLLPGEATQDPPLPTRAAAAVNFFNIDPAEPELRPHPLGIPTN
Sequence of serotonin transporter (P31645 whole entry): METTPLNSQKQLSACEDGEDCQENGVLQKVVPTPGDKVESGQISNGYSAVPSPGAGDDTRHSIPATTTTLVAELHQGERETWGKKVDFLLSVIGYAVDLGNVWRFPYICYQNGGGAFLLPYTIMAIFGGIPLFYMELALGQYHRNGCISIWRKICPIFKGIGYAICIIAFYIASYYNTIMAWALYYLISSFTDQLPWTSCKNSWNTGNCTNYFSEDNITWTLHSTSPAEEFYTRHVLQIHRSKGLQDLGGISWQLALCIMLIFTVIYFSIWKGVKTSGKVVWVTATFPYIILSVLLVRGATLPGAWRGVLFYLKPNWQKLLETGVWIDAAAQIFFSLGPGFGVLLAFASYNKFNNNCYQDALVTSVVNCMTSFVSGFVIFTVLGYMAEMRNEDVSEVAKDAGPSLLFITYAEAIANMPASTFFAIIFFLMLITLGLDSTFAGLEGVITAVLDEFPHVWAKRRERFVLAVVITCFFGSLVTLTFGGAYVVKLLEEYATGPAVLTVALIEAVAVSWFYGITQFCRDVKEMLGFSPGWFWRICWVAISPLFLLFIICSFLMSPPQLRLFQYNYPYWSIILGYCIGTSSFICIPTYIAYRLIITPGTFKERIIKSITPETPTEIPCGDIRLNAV

`CN(C)CCC=C1c2ccccc2C=Cc2ccccc21` [cyclobenzaprine] gave a Ki [1] of 57 nM, a Ki [2] of 108 nM and a Ki [3] of 154 nM. The Ki [4] was 151 nM, the Ki [5] was 36 nM and the Ki [6] was 145 nM. The Ki [7] was 5490 nM and the Kb [8] was 28.8 ± 2.49 nM.
